Data reported in ChEMBL document CHEMBL5223070, “Synthesis and optimisation of P3 substituted vinyl sulfone-based inhibitors as anti-trypanosomal agents” (Bioorg Med Chem, 2020).

Key:
[1] = tested on: Trypanosoma brucei brucei; assay: Antitrypanosomal activity against Trypanosoma brucei brucei MIT measured after 6 hrs by Alamar blue cell viability assay; format: functional, organism-based
In short: (§1)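 Bloodstream-form T. b. brucei MITat1.1 kept in log phase in antibiotic-free HMI-9 with 10% heat-inactivated FBS, 37 °C, 5% CO2. Seeded at 2 × 10⁵ cells/mL with 5 μM–100 pM compound or DMSO alone. Alamar Blue added at 6 h, total incubation 24 h. Absorbance read at 540 and 595 nm. Triplicate. EC50 by four-parameter variable-slope nonlinear regression.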

[2] = Growth inhibition of human HaCaT cells incubated for 24 hrs by MTT assay; format: toxicity, cell-based
In short: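 HaCaT cells (mycoplasma-tested) in DMEM with 10% fetal calf serum, seeded at 1x10⁵ cells/mL for 24 h, washed with PBS and then exposed to compound for 24 h. Controls were 0.1% v/v Triton X-100 and untreated cells. MTT (0.5 mg/mL) added for 3 h, formazan dissolved in DMSO and read at 590 nm. GI50 from log(inhibitor) vs normalised response. Triplicate wells, repeated on three separate days.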

HaCaT [3] = assay: Growth inhibition of human HaCaT cells assessed as reduction in cell viability at above 10 uM incubated for 24 hrs by MTT assay
[4] = tested on: Trypanosoma brucei brucei; assay: Antitrypanosomal activity against Trypanosoma brucei brucei assessed as reduction in survival; format: functional, organism-based; in short: as §1
HaCaT [5] = assay: Growth inhibition of human HaCaT cells assessed as LDH release at 100 uM incubated for 24 hrs by MTT assay; format: toxicity, cell-based
In short: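 HaCaT keratinocytes in DMEM with 10% fetal calf serum, seeded at 1x10⁵ cells/mL and grown 24 h. After a PBS wash, cells were exposed 24 h to compound at final 100 μM (from 10 mM DMSO stock, diluted in medium). Medium was then assayed for LDH release at 490/680 nm. Normalised to untreated cells and to lysis buffer (maximum release) as % cytotoxicity. Triplicate wells, three independent experiments.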

Structure (SMILES)	EC50 [1] [µM]	GI50 at 24 h [2] [µM]	growth inhibition (GI) (HaCaT [3])	IC50 [4] [µM]	growth inhibition (GI) (HaCaT [5])
O=C(N[C@@H](Cc1ccccc1)C(=O)N[C@H](/C=C/S(=O)(=O)c1ccccc1)CCCCNS(=O)(=O)c1cccc2ccccc12)OCc1ccccc1	0.74				
O=C(N[C@H](/C=C/S(=O)(=O)c1ccccc1)CCCCNS(=O)(=O)c1cccc2ccccc12)[C@H](Cc1ccccc1)NC(=O)N1CCOCC1	0.9				
O=C(N[C@H](/C=C/S(=O)(=O)c1ccccc1)CCCCNS(=O)(=O)c1cccc2ccccc12)[C@H](Cc1ccccc1)n1cc(-c2ccccc2)nn1	1.12				
Cc1ccc(S(=O)(=O)N[C@@H](Cc2ccccc2)C(=O)N[C@H](/C=C/S(=O)(=O)c2ccccc2)CCCCNS(=O)(=O)c2cccc3ccccc23)cc1	0.99				
CN1CCN(C(=O)N[C@@H](Cc2ccccc2)C(=O)N[C@H](/C=C/S(=O)(=O)c2ccccc2)CCCCNS(=O)(=O)c2cccc3ccccc23)CC1	1.19	28.7	Toxic	1.18	Not Determined(Insoluble)
[N-]=[N+]=N[C@@H](Cc1ccccc1)C(=O)N[C@H](/C=C/S(=O)(=O)c1ccccc1)CCCCNS(=O)(=O)c1cccc2ccccc12	> 5				
N[C@@H](Cc1ccccc1)C(=O)N[C@H](/C=C/S(=O)(=O)c1ccccc1)CCCCNS(=O)(=O)c1cccc2ccccc12	3.43				
CC(C)(C)NC(=O)N[C@@H](Cc1ccccc1)C(=O)N[C@H](/C=C/S(=O)(=O)c1ccccc1)CCCCNS(=O)(=O)c1cccc2ccccc12	> 5				
O=C(N[C@@H](Cc1ccccc1)C(=O)N[C@H](/C=C/S(=O)(=O)c1ccccc1)CCCCNS(=O)(=O)c1cccc2ccccc12)c1ccncc1	0.71				
CCCCCCc1cn([C@@H](Cc2ccccc2)C(=O)N[C@H](/C=C/S(=O)(=O)c2ccccc2)CCCCNS(=O)(=O)c2cccc3ccccc23)nn1	1.05				
CCCCNC(=O)N[C@@H](Cc1ccccc1)C(=O)N[C@H](/C=C/S(=O)(=O)c1ccccc1)CCCCNS(=O)(=O)c1cccc2ccccc12	0.64				
O=C1N[C@@H](CCCCNS(=O)(=O)c2cccc3ccccc23)[C@@H](CS(=O)(=O)c2ccccc2)N[C@H]1Cc1ccccc1	> 5				
COc1cc(Br)c(S(=O)(=O)NCCCC[C@@H](/C=C/S(=O)(=O)c2ccccc2)NC(=O)[C@H](Cc2ccccc2)NC(=S)Nc2ccc(C(F)(F)F)cc2)cc1OC	0.39		Toxic	0.41	Not Determined(Insoluble)
O=C(N[C@@H](Cc1ccccc1)C(=O)N[C@H](/C=C/S(=O)(=O)c1ccccc1)CCCCNS(=O)(=O)c1cccc2ccccc12)c1ccc(C(F)(F)F)cc1	0.24		Toxic	0.242	Not Determined(Insoluble)
O=C(Nc1ccccc1)N[C@@H](Cc1ccccc1)C(=O)N[C@H](/C=C/S(=O)(=O)c1ccccc1)CCCCNS(=O)(=O)c1cccc2ccccc12	0.15		Toxic	0.144	Not Determined(Insoluble)
O=C(Cc1ccc2c(c1)OCO2)N[C@@H](Cc1ccccc1)C(=O)N[C@H](/C=C/S(=O)(=O)c1ccccc1)CCCCNS(=O)(=O)c1cccc2ccccc12	0.8				
O=C(N[C@H](/C=C/S(=O)(=O)c1ccccc1)CCCCNS(=O)(=O)c1cccc2ccccc12)[C@H](Cc1ccccc1)NC(=S)Nc1ccccc1	0.48				
O=C(N[C@H](/C=C/S(=O)(=O)c1ccccc1)CCCCNS(=O)(=O)c1cccc2ccccc12)[C@H](Cc1ccccc1)NC(=S)Nc1ccc(C(F)(F)F)cc1	0.22		Toxic	0.22	Not Determined(Insoluble)
